ChEMBL document CHEMBL1777787, “Identification of 4H,6H-[2]benzoxepino[4,5-c][1,2]oxazoles as novel squalene synthase inhibitors” (Bioorg Med Chem Lett, 2011)

Tests used:
Squalene synthase = molecular target: T1, Squalene synthase (Homo sapiens, UniProt P37268); assay: Inhibition of recombinant squalene synthase assessed as conversion of trans,trans-[1-3H]farnesyl pyrophosphate to [3H]squalene after 10 mins by liquid scintillation counting
T1 sequence (P37268 whole entry): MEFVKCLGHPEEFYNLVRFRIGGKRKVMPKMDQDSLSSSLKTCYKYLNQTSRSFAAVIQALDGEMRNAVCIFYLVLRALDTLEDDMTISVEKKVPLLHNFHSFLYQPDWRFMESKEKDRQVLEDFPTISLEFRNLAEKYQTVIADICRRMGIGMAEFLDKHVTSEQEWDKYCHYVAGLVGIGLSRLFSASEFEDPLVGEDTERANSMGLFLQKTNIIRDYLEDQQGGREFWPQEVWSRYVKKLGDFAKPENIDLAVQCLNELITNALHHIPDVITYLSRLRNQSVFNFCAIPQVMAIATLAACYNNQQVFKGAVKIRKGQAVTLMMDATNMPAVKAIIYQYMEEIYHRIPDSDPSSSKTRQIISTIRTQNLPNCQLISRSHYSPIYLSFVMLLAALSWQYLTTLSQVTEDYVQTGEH
Outline: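 Recombinant SQS in 1 mM NADPH, 5 mM DTT, 10% PBS, 10 mM sodium fluoride and 0.5 mM MgCl₂, pH 7.5. Compounds were added from DMSO at defined concentrations. The reaction was started with farnesyl pyrophosphate plus 0.2 nM trans,trans-[1-³H]-farnesyl pyrophosphate, run 10 min at 37 °C, then extracted with chloroform/methanol. IC50 values are means of three experiments.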

[1] = Stability in human liver microsomes assessed as compound remaining after 60 mins; assay type: ADME, Microsome; details: read-out: Stability
Mus musculus [2] = assay: In vivo inhibition of squalene synthase in NMRI mouse assessed as inhibition of hepatic [14C]cholesterol biosynthesis at 3 mg/kg, po measured after 1 hr by liquid scintillation counting
Mus musculus [3] = assay: In vivo inhibition of squalene synthase in NMRI mouse assessed as inhibition of hepatic [14C]cholesterol biosynthesis at 1 mg/kg, po measured after 1 hr by liquid scintillation counting

Compound | IC50 (Squalene synthase) [nM] | remaining at 1 h [1] [%] | inhibition in vivo at 3 mg/kg (Mus musculus [2]) [%] | inhibition in vivo at 1 mg/kg (Mus musculus [3]) [%]
COc1cccc([C@@H]2O[C@@H](CC(=O)O)c3noc(C(C)C)c3-c3ccc(Cl)cc32)c1OC | 1420 |  |  | 
COc1cccc([C@H]2O[C@H](CC(=O)O)c3noc(C(C)C)c3-c3ccc(Cl)cc32)c1OC | 56 | 100 | 58 | 
COc1cccc([C@H]2O[C@H](CC(=O)N3CC[C@@H](O)C3)c3noc(C(C)C)c3-c3ccc(Cl)cc32)c1OC | 162 |  |  | 
COc1cccc([C@H]2O[C@H](CC(=O)N3CCC(CC(=O)O)CC3)c3noc(C(C)C)c3-c3ccc(Cl)cc32)c1OC | 131 | 91 | 80 | 
COc1cccc([C@H]2O[C@H](CC(=O)N3CCC(C(=O)O)CC3)c3noc(C(C)C)c3-c3ccc(Cl)cc32)c1OC | 112 |  |  | 
COc1cccc([C@H]2O[C@H](CC(=O)O)C(=O)N(CC(C)(C)CO)c3ccc(Cl)cc32)c1OC | 223 |  |  | 
COc1cccc([C@H]2O[C@H](CC(=O)N3CCC(CC(=O)O)CC3)C(=O)N(CC(C)(C)CO)c3ccc(Cl)cc32)c1OC | 260 | 37 |  | 
COc1cccc(C2OC(CC(=O)O)c3noc(C(C)C)c3-c3ccc(Cl)cc32)c1OC (single isomer, unassigned; enantiomer 2) | 5500 |  |  | 
COc1cccc(C2OC(CC(=O)O)c3noc(C(C)C)c3-c3ccc(Cl)cc32)c1OC (single isomer, unassigned; enantiomer 3) | 169 | 64 | 31 | 
COc1cccc([C@H]2O[C@H](CC(=O)N3CCC(CC(=O)O)CC3)C(=O)N(CC(C)(C)COC(C)=O)c3ccc(Cl)cc32)c1OC [LAPAQUISTAT ACETATE] | 213 | 7 | 73 | 59
